Activity calls are given as the source filed them. The rule behind the calls is not given here.
Tests used:
[1] = tested on: Rattus norvegicus; test: Stimulus generalization studies in TFMPP trained animals and the number of animals responding /number to receive dose of drug was determined at dose of 0.5 mg/kg; 6/6; assay type: functional
Method in brief: (§1)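 Male Sprague-Dawley rats (n = 6) trained to discriminate 0.5 mg/kg TFMPP HCl from saline on a two-lever operant task, VI 15-s food reward. Challenge doses were given ip in random order 15 min before a 2.5-min extinction test, with at least three training sessions between tests. Fewer than five total responses was scored as disruption.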

[2] = tested on: Rattus norvegicus; test: Compound was evaluated in stimulus generalization test using animals trained to discriminate TFMPP from saline, and the drug appropriate responding at dose of 0.5 mg/kg; assay type: functional; method in brief: as §1
[3] = tested on: Rattus norvegicus; test: Compound was evaluated in stimulus generalization test using animals trained to discriminate TFMPP from saline, and the mean responses per min at dose of 0.5 mg/kg; assay type: functional; method in brief: as §1
[4] = tested on: Rattus norvegicus; test: Compound was evaluated in stimulus generalization test using animals trained to discriminate TFMPP from saline, and the mean responses per min at dose of 3.5 mg/kg; assay type: functional; method in brief: as §1
[5] = Displacement of [3H]5-HT from 5-hydroxytryptamine 1 receptor of rat cortical membrane homogenates
[6] = tested on: Rattus norvegicus; test: Stimulus generalization studies in TFMPP trained animals and the number of animals responding /number to receive dose of drug was determined at dose of 3 mg/kg; 2/3; assay type: functional
[7] = tested on: Rattus norvegicus; test: Compound was evaluated in tests of stimulus generalization using animals trained to discriminate DOM from saline, and the drug appropriate responding at dose of 0.6 mg/kg; assay type: functional
Method in brief: (§2)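 Male Sprague-Dawley rats (n = 10) trained to discriminate 1.0 mg/kg DOM HCl from saline on a two-lever operant task, VI 15-s food reinforcement. Test doses were given ip in random order, 15 min pre-session, with at least three training sessions between tests. Responding was scored in a 2.5-min extinction session. Rats with fewer than five total responses were counted as disrupted.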

[8] = tested on: Rattus norvegicus; test: Stimulus generalization studies in TFMPP trained animals and the number of animals responding /number to receive dose of drug was determined at dose of 1 mg/kg; 3/3; assay type: functional; method in brief: as §1
[9] = target: Serotonin 2 (5-HT2) receptor (Rattus norvegicus, UniProt P30994+P08909+P14842); test: Displacement of [3H]ketanserin from 5-hydroxytryptamine 2 receptor of rat cortical membrane homogenates
[10] = tested on: Rattus norvegicus; test: Compound was evaluated in tests of stimulus generalization using animals trained to discriminate DOM from saline, and the mean responses per min at dose of 5.0 mg/kg; assay type: functional; method in brief: as §2
[11] = tested on: Rattus norvegicus; test: Compound was evaluated in stimulus generalization test using animals trained to discriminate TFMPP from saline, and the drug appropriate responding at dose of 1.0 mg/kg; assay type: functional; method in brief: as §1
[12] = tested on: Rattus norvegicus; test: Compound was evaluated in stimulus generalization test using animals trained to discriminate TFMPP from saline, and the drug appropriate responding at dose of 3.5 mg/kg; assay type: functional; method in brief: as §1
[13] = tested on: Rattus norvegicus; test: Compound was evaluated in tests of stimulus generalization using animals trained to discriminate DOM from saline, and the mean responses per min at dose of 2.5 mg/kg; assay type: functional; method in brief: as §2
[14] = tested on: Rattus norvegicus; test: Compound was evaluated in stimulus generalization studies in DOM trained animals and the number of animals responding /number ot receive dose of drug at dose of 5.0 mg/kg; 3/4; assay type: functional; method in brief: as §2
[15] = tested on: Rattus norvegicus; test: Compound was evaluated in tests of stimulus generalization using animals trained to discriminate DOM from saline, and the mean responses per min at dose of 3.5 mg/kg; assay type: functional; method in brief: as §2
[16] = tested on: Rattus norvegicus; test: Compound was evaluated in stimulus generalization studies in DOM trained animals and the number of animals responding /number ot receive dose of drug at dose of 0.6 mg/kg; 3/3; assay type: functional; method in brief: as §2
[17] = tested on: Rattus norvegicus; test: Compound was evaluated in stimulus generalization studies in DOM trained animals and the number of animals responding /number ot receive dose of drug at dose of 2.5 mg/kg; 4/4; assay type: functional; method in brief: as §2
[18] = tested on: Rattus norvegicus; test: Compound was evaluated in stimulus generalization test using animals trained to discriminate TFMPP from saline, and the mean responses per min at dose of 3.0 mg/kg; assay type: functional; method in brief: as §1
[19] = tested on: Rattus norvegicus; test: Stimulus generalization studies in TFMPP trained animals and the number of animals responding /number to receive dose of drug was determined at dose of 4.0 mg/kg; 0/3; assay type: functional
[20] = tested on: Rattus norvegicus; test: Compound was evaluated in stimulus generalization test using animals trained to discriminate TFMPP from saline, and the mean responses per min at dose of 1.0 mg/kg; assay type: functional; method in brief: as §1
[21] = tested on: Rattus norvegicus; test: Compound was evaluated in tests of stimulus generalization using animals trained to discriminate DOM from saline, and the drug appropriate responding at dose of 5.0 mg/kg; assay type: functional; method in brief: as §2
[22] = tested on: Rattus norvegicus; test: Stimulus generalization studies in TFMPP trained animals and the number of animals responding /number to receive dose of drug was determined at dose of 3.5 mg/kg; 2/3; assay type: functional
[23] = tested on: Rattus norvegicus; test: Compound was evaluated in stimulus generalization studies in DOM trained animals and the number of animals responding /number ot receive dose of drug at dose of 3.5 mg/kg; 4/4; assay type: functional; method in brief: as §2
[24] = tested on: Rattus norvegicus; test: Compound was evaluated in stimulus generalization test using animals trained to discriminate TFMPP from saline, and the drug appropriate responding at dose of 3.0 mg/kg; assay type: functional; method in brief: as §1
[25] = tested on: Rattus norvegicus; test: Compound was evaluated in tests of stimulus generalization using animals trained to discriminate DOM from saline, and the drug appropriate responding at dose of 2.5 mg/kg; assay type: functional; method in brief: as §2
[26] = tested on: Rattus norvegicus; test: Compound was evaluated in stimulus generalization test using animals trained to discriminate TFMPP from saline, and the drug appropriate responding at dose of 4.0 mg/kg; Not responding; assay type: functional, organism-based; design: dose 4 mg/kg; method in brief: as §1
[27] = tested on: Rattus norvegicus; test: Compound was evaluated in tests of stimulus generalization using animals trained to discriminate DOM from saline, and the drug appropriate responding at dose of 3.5 mg/kg; assay type: functional; method in brief: as §2
[28] = species on record: Rattus norvegicus; test: Compound was tested for the doses at which the animals would be expected to make approximately 50% of their responses on the DOM-appropriate lever; assay type: functional
Method in brief: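 DOM-trained rats (1.0 mg/kg DOM HCl vs saline, two-lever, VI 15 s, food) were given ip doses 15 min before a 2.5-min extinction session. Where >80% of responses fell on the DOM lever (generalization), the dose expected to give about 50% DOM-lever responding was calculated from dose–response data and reported with 95% confidence limits.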

[29] = tested on: Rattus norvegicus; test: Compound was evaluated in tests of stimulus generalization using animals trained to discriminate DOM from saline, and the mean responses per min at dose of 0.6 mg/kg; assay type: functional; method in brief: as §2

FC(F)(F)c1cccc(N2CCNCC2)c1
Activity [1]: 6
Drug responding [2]: 92%
Mean response/min [3]: 18.2

c1ccc2cc(N3CCNCC3)ccc2c1
Mean response/min [4]: 7
Ki [5]: 265 nM
Activity [6]: 2
Drug responding [7]: 3%
Activity [8]: 3
Ki [9]: 70 nM
Mean response/min [10]: 8.7
Drug responding [11]: 6%
Drug responding [12]: 25%
Mean response/min [13]: 16.8
Activity [14]: 3
Mean response/min [15]: 8
Activity [16]: 3
Activity [17]: 4
Mean response/min [18]: 7
Activity [19]: 0
Mean response/min [20]: 20.6
Drug responding [21]: 88%
Activity [22]: 2
Activity [23]: 4
Drug responding [24]: 12%
Drug responding [25]: 33%
Drug responding [26]: inactive
Drug responding [27]: 71%
ED50 [28]: 2.9 mg/kg
Mean response/min [29]: 16.1

From ChEMBL document CHEMBL1123371, “5-HT1 and 5-HT2 binding characteristics of some quipazine analogues” (J Med Chem, 1986)
